In the library only some 1.8% were active in any assay of this set; here they are far more common.
CHRM5 PAM: human M5 muscarinic receptor positive allosteric modulators, primary screen, CHO-K1 cells, Fluo-8 calcium fluorescence | activation, % at 3 µM | 360,000 tested, 0.3% active | CHO-K1 hM5, ACh EC20 PAM; 0% = ACh EC20, 100% = ACh EC100;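 active means activation above the run cutoff, the mean activation of all test compounds plus 3 SD, cut at about 18% in these data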
Target sequence (P08912 whole entry, looked up): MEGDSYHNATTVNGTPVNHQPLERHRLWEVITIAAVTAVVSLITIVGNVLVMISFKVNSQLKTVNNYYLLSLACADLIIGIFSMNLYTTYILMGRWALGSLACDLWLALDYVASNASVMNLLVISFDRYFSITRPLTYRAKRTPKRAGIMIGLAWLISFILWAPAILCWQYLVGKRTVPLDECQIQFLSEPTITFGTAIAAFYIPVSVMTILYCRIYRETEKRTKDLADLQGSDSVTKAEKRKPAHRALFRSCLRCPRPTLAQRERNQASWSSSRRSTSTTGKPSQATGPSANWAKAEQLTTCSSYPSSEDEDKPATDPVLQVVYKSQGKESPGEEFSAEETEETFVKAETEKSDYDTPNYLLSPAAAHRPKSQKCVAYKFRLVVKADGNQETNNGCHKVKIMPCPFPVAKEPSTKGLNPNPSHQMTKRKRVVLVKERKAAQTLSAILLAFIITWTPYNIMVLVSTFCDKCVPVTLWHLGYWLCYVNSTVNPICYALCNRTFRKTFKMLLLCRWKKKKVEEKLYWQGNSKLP
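System: CHO-K1 hM5 cells. Reagent: acetylcholine, EC20 level. Compound dosing: single dose, 3 µM nominal final test concentration. Timing: Post-acetylcholine fluorescence recording 140 s. Detection: Fluo-8 calcium fluorescence. Read-out: % activation, ACh-normalized. Benchmarks: ACh EC20 and EC100 wells. Repeats: singlicate, one well per test compound.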
CHRM4 antagonist: human M4 muscarinic receptor antagonists, primary screen, CHO cells, Fluo-8 calcium fluorescence | Muscarinic acetylcholine receptor M4 (Homo sapiens), P08173 | CHO-hM4 cells, ACh EC80 | inhibition, % at 3 µM | 360,000 tested, 0.73% active | AID 624125, 2012;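 active means inhibition above its plate's cutoff, the mean inhibition of sample wells plus 3 SD, cut at about 27% in these data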;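 further: 0% = acetylcholine EC80 with DMSO and 100% = DMSO without agonist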
CHRM5 agonist: human M5 muscarinic receptor agonists, primary screen, CHO-K1 cells, Fluo-8 calcium fluorescence | Muscarinic acetylcholine receptor M5 (Homo sapiens), P08912 | AID 624037, 2012 | CHO-K1 hM5 cells; 0% DMSO wells, 100% maximal acetylcholine response | 360,000 tested, 0.19% active | activation, % at 3 µM;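 active means activation above the run's mean over test compounds plus 3 SD, cut at about 23% in these data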;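 further: signal is peak over basal fluorescence ratio across the kinetic read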
CHRM5 antagonist: human M5 muscarinic receptor antagonists, primary screen, CHO cells, Fluo-8 calcium fluorescence; AID 624040, 2012; 360,000 tested, 0.59% active; inhibition, % at 3 µM; Muscarinic acetylcholine receptor M5 (Homo sapiens), P08912; CHO-hM5 cells, ACh EC80;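 active means inhibition above a per-plate cutoff, the mean of that plate's test compounds plus 3 SD, cut at about 27% in these data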;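 further: 0% = acetylcholine EC80 with DMSO and 100% = DMSO without agonist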
CHRM4 PAM: human M4 muscarinic receptor positive allosteric modulators, primary screen, CHO-K1 cells, Fluo-8 calcium fluorescence; Muscarinic acetylcholine receptor M4 (Homo sapiens), P08173; CHO-K1 hM4/Gqi5, ACh EC20; 0% = ACh EC20, 100% = maximal ACh; activation, % at 3 µM; 360,000 tested, 0.4% active; AID 624126, 2012;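 active means activation above its plate's cutoff, the mean activation of sample wells plus 3 SD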
CHRM4 agonist: human M4 muscarinic receptor agonists, primary screen, CHO-K1 cells, Fluo-8 calcium fluorescence; Muscarinic acetylcholine receptor M4 (Homo sapiens), P08173; CHO-K1 hM4/Gqi5; vehicle 0%, full acetylcholine response 100%; activation, % at 3 µM; 360,000 tested, 0.14% active;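 active means activation above the run mean over all test wells plus 3 SD, cut at about 32% in these data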;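 further: peak over basal fluorescence ratio per well then scaled between controls; 0% = DMSO wells and 100% = acetylcholine at EC100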
* hit, by the source's call; ! = repeats disagree.

SMILES	CHRM5 PAM	CHRM4 antagonist	CHRM5 agonist	CHRM5 antagonist	CHRM4 PAM	CHRM4 agonist
CCn1cc(S(=O)(=O)NCCc2ccc(F)cc2)cn1	-3	0	-3	14	2	1
O=C(NCCc1c[nH]c2ccccc12)OCCCCOC(=O)NCCc1c[nH]c2ccccc12	-24	32*	5	10	-10	20
Cc1ccc(NS(=O)(=O)c2cc(OCC(N)=O)c(C)cc2Cl)cc1C	15	15	34*	-5	13	4
COc1ccccc1CNC(=O)Cn1nc(C)c([N+](=O)[O-])c1C	8	1	-1	8	4	0
CC(=O)O[C@H]1C[C@@]2(C)[C@@H](C[C@@H](O)[C@H]3[C@@]4(C)CC[C@@H](O)[C@@H](C)[C@@H]4CC[C@@]32C)/C1=C(\CCC=C(C)C)C(=O)O	-19	81*!	-2	44*!	-16	0
CCN1CCN(c2ccc(S(=O)(=O)N3CCCCC3)cc2NC(=O)Cc2ccc(Cl)c(Cl)c2)CC1	-17	21	28*	20	-15	54*
Cc1ccc(C)c(OCCn2cc(C(=O)O)c3ccccc32)c1	-9	1	1	23	0	17
Cc1ccccc1NS(=O)(=O)c1cc(OCC(N)=O)c(C)cc1Cl	11	1	7	2	1	1
COc1cccc(Oc2nc(N)ncc2[N+](=O)[O-])c1	-2	-6	-3	15	-3	0
CNc1ccc2c3c(cccc13)C(=O)N(C)C2=O	-20	40*	125*	43*	-23	229*
CCC(CC)N1CCN(S(=O)(=O)c2ccc(OC)cc2)CC1	21*	-10	-7	-2	-1	0
CCN1C(=O)[C@H]2[C@@H](c3ccc(C)cc3)N3C(=O)N(c4ccc(OC)cc4)C(=O)[C@@]3(C)[C@H]2C1=O	8	-9	3	4	12	2
O=C(Nc1cccc(Br)c1)C1CCCC1	-5	-4	-6	12	14*	0
Cc1ccc(C)c(N2CCN(c3ccc4cc(S(=O)(=O)N5CCCCC5)ccc4n3)CC2)c1	18*	-20	-2	-22	8	3
CCOC(=O)c1sc(NS(=O)(=O)c2ccccc2)nc1C	-3	-2	1	-1	4	1
Cn1c(=O)c(C(=O)COc2ccc(C#N)cc2)c(N)n(Cc2ccccc2)c1=O	-18	-2	38*	12	-11	29
CCN1C(=O)/C(=C\N2CCCCCC2)SC1=S	-22	69*	-6	32*	-22	2
O=C(COc1ccc(F)cc1F)NNC(=O)Nc1cccc([N+](=O)[O-])c1	4	1	-4	-3	0	2
COc1ccc(CC2=CC(=O)c3ccccc3C2=O)cc1	2	33*	7	11	-5	9
c1ccc2c(c1)OC(CCCN1CCCCC1)c1ccccc1S2 (stereo not given)	-28	19	-10	22	-17	12
Cc1cccc(C)c1NC(=O)CN(C)C(=O)[C@H](C)NC(=O)c1ccco1	-3	-8	0	8	24*	1
O=C(COC(=O)C1(c2ccccc2F)CCCC1)NC1CCS(=O)(=O)C1 (stereo not given)	1	-16	2	-8	24*	1
Cc1ccc(NC(=O)C2COc3ccccc3O2)cc1C (stereo not given)	-8	0	-1	13	-2	0
Cn1nc(C(F)(F)F)c(-c2ccc(Br)cc2)c1NC(=O)Nc1ccc(F)cc1F	-20	8	9	30*	-14	14
CC(C)Cn1c(NCCN(C)C)nc2c1c(=O)[nH]c(=O)n2C	-2	0	-1	4	6	0
SMILES	CHRM5 PAM	CHRM4 antagonist	CHRM5 agonist	CHRM5 antagonist	CHRM4 PAM	CHRM4 agonist
COC(=O)C(NC(=O)CCc1c(C)nc2c(c(C)nn2-c2ccccc2)c1C)C(C)C (stereo not given)	-6	7	-1	10	-3	5
Cc1c(N2C(=O)CSC2c2ccccc2)c(=O)n(-c2ccccc2)n1C (stereo not given)	2	0	-1	6	2	0
CCC1(CC)NC(=O)N(CC(=O)OCC(=O)Nc2cc(C)ccc2C)C1=O	0	-13	-1	1	18*	1
CCCCCCCn1c2c(c(=N)c3ccccc31)CCC2	-9	4	-16	27*	-8	2
CC(OC(=O)c1cccc(O)c1)C(=O)N(C)Cc1ccccc1 (stereo not given)	-6	5	0	7	2	1
CCCCN(C)C1=CC2=CC(=C(C#N)C#N)CCC2CC1 (stereo not given)	-24	81*	670*	84*	-25	439*
CC(=O)NC(Cc1ccccc1)C(=O)Oc1ccc2ccccc2c1 (stereo not given)	-6	3	-1	4	-7	13
Brc1cnc(N2CCCC2)nc1N1CCOCC1	-1	27*	-3	5	11	0
O=C(Oc1ccc2cccc(OC(=O)N3CCOCC3)c2c1)N1CCOCC1	19*	-2	1	2	1	1
CN(CC(=O)Nc1ccc(N2CCOCC2)cc1)CC(=O)Nc1cccc(C#N)c1	6	-1	3	5	23*	6
CCOc1ccc(-c2noc([C@@H]3O[C@H](CO)[C@@H](O)[C@H]3O)n2)cc1	3	-9	0	0	7	1
CC(C)[C@@H]1CC2=C(C(=O)OC(C)(C)O2)[C@H](CCc2ccccc2)O1	-4	-15	-2	-10	8	-2
CC(Sc1nnc(-c2cccs2)n1-c1ccccc1)C(=O)NCc1ccco1 (stereo not given)	-3	-4	-4	-1	-1	2
CC(=O)c1cccc(S(=O)(=O)N2CCC(C(=O)O)(c3ccccc3)CC2)c1	-2	-31	-3	2	16*	0
Cc1c(C(=O)NC2CCS(=O)(=O)C2)oc2ccccc12 (stereo not given)	-4	1	-3	27*	-8	0
